≈ marks a conversion by molar mass, not a printed value.
Columns and labels:
Format in all cases: functional
[1] = system: Pseudomonas aeruginosa; test: Antimicrobial activity against Pseudomonas aeruginosa at 100 ug/ml by agar plate diffusion technique; conditions: read-out: IZ
Summary of the method: (§1)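 Agar plate diffusion against E. coli, P. aeruginosa, S. aureus and B. subtilis, with compounds at 25, 50 and 100 µg/mL. Streptomycin as standard.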

[2] = system: Staphylococcus aureus; test: Antimicrobial activity against Staphylococcus aureus at 25 ug/ml by agar plate diffusion technique; conditions: read-out: IZ; summary of the method: as §1
[3] = system: Bacillus subtilis; test: Antimicrobial activity against Bacillus subtilis at 50 ug/ml by agar plate diffusion technique; conditions: read-out: IZ; summary of the method: as §1
[4] = system: Candida albicans; test: Antimicrobial activity against Candida albicans at 100 ug/ml by paper disc method; conditions: read-out: IZ
Summary of the method: (§2)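 Paper disc method against A. niger and C. albicans, with compounds at 25, 50 and 100 µg/mL. Amphotericin-B as standard.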

[5] = system: Escherichia coli; test: Antimicrobial activity against Escherichia coli at 100 ug/ml by agar plate diffusion technique; conditions: read-out: IZ; summary of the method: as §1
[6] = system: Aspergillus niger; test: Antimicrobial activity against Aspergillus niger at 100 ug/ml by paper disc method; conditions: read-out: IZ; summary of the method: as §2
[7] = Antioxidant activity assessed as inhibition of lipid peroxidation using egg lecithin liposomes incubated for 1 hr
Summary of the method: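 Egg lecithin (3 mg/mL, phosphate buffer pH 7.4) sonicated 10 min to form liposomes. Sample or ascorbic acid (12.5–100 µg/mL) added. Peroxidation induced with FeCl3 and L-ascorbic acid, 1 h at 37 °C. Stopped with HCl/TCA/TBA/BHA, boiled 15 min, centrifuged, supernatant read at 532 nm. Triplicate. % inhibition vs control. IC50 derived.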

[8] = Antioxidant activity assessed as nitric oxide radical scavenging activity after 150 mins
Summary of the method: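 10 mM sodium nitroprusside (4 mL), PBS pH 7.4 (1 mL) and sample or ascorbic acid in DMSO (1 mL, 12.5–100 µg/mL), incubated 150 min at 25 °C. Nitrite detected with sulphanilic acid (5 min) then naphthylethylenediamine (30 min, diffused light). Read at […]. Triplicate. % inhibition = [1 − (Vt/Vc)] × 100. IC50 derived from it.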

[9] = system: Bacillus subtilis; test: Antimicrobial activity against Bacillus subtilis at 100 ug/ml by agar plate diffusion technique; conditions: read-out: IZ; summary of the method: as §1
[10] = system: Metaphire posthuma; test: Anthelmintic activity against Pheretima posthuma assessed as time taken for complete parasite paralysis at 0.5% w/v
Summary of the method: (§3)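 Earthworms (Pheretima posthuma) exposed to test solutions at 0.1, 0.2 and 0.5% w/v; time in minutes to complete paralysis (worms motionless) recorded. Albendazole as standard. Mean of three determinations ± S.D.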

[11] = Antioxidant activity assessed as hydrogen peroxide scavenging activity after 10 mins
Summary of the method: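 H2O2 (20 mM) in PBS pH 7.4. 1 mL of sample or ascorbic acid in methanol (12.5–100 µg/mL) added to 2 mL H2O2 solution. A230 read after 10 min. % inhibition = [1 − (Vt/Vc)] × 100. Triplicate, averaged. IC50 derived from % inhibition across concentrations.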

[12] = system: Metaphire posthuma; test: Anthelmintic activity against Pheretima posthuma assessed as time taken for complete parasite paralysis at 0.1% w/v; summary of the method: as §3
[13] = system: Pseudomonas aeruginosa; test: Antimicrobial activity against Pseudomonas aeruginosa at 25 ug/ml by agar plate diffusion technique; conditions: read-out: IZ; summary of the method: as §1
[14] = system: Metaphire posthuma; test: Anthelmintic activity against Pheretima posthuma assessed as time taken for complete parasite paralysis at 0.2% w/v; summary of the method: as §3
[15] = system: Bacillus subtilis; test: Antimicrobial activity against Bacillus subtilis at 25 ug/ml by agar plate diffusion technique; conditions: read-out: IZ; summary of the method: as §1
[16] = system: Staphylococcus aureus; test: Antimicrobial activity against Staphylococcus aureus at 100 ug/ml by agar plate diffusion technique; conditions: read-out: IZ; summary of the method: as §1
[17] = system: Aspergillus niger; test: Antimicrobial activity against Aspergillus niger at 50 ug/ml by paper disc method; conditions: read-out: IZ; summary of the method: as §2
[18] = system: Pseudomonas aeruginosa; test: Antimicrobial activity against Pseudomonas aeruginosa at 50 ug/ml by agar plate diffusion technique; conditions: read-out: IZ; summary of the method: as §1
[19] = system: Candida albicans; test: Antimicrobial activity against Candida albicans at 25 ug/ml by paper disc method; conditions: read-out: IZ; summary of the method: as §2
[20] = system: Candida albicans; test: Antimicrobial activity against Candida albicans at 50 ug/ml by paper disc method; conditions: read-out: IZ; summary of the method: as §2
[21] = system: Metaphire posthuma; test: Anthelmintic activity against Pheretima posthuma assessed as time taken for parasite death at 0.5% w/v
Summary of the method: (§4)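 Earthworms (Pheretima posthuma, spelled Perituma posthuma in text) exposed to test compounds at 0.1, 0.2 and 0.5% w/v. Albendazole served as standard, with an untreated control. Paralysis was recorded as the time until worms became motionless, then time to death was recorded, in minutes. Each value is the mean of three determinations with S.D.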

[22] = Antioxidant activity assessed as potassium ferricyanide ion reducing power after 20 mins
Summary of the method: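 Oyaizu method. Samples or ascorbic acid in DMF (12.5–100 µg/mL) mixed with 0.2 M phosphate buffer pH 6.6 and 1% potassium ferricyanide, 20 min at 50 °C. 10% TCA added, centrifuged. Supernatant mixed with water and 0.1% FeCl3, read at 700 nm. % = [(Vt/Vc) − 1] × 100. IC50 derived.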

[23] = system: Metaphire posthuma; test: Anthelmintic activity against Pheretima posthuma assessed as time taken for parasite death at 0.1% w/v; summary of the method: as §4
[24] = system: Metaphire posthuma; test: Anthelmintic activity against Pheretima posthuma assessed as time taken for parasite death at 0.2% w/v; summary of the method: as §4
[25] = system: Escherichia coli; test: Antimicrobial activity against Escherichia coli at 25 ug/ml by agar plate diffusion technique; conditions: read-out: IZ; summary of the method: as §1
[26] = Antiinflammatory activity assessed as inhibition of albumin denaturation at 100 ug/ml by UV-visible spectrophotometry
Summary of the method: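 Compounds dissolved in minimal DMF, diluted in PBS pH 7.4 (final DMF <2.5%). 1 mL test solution (100 µg/mL) plus 1 mL 1% albumin in PBS, 15 min at 27 ± 1 °C, then heated 10 min at 60 ± 1 °C. After cooling, turbidity read at 660 nm. % inhibition = [(Vt/Vc) − 1] × 100 against a no-drug control. Triplicate, averaged. Diclofenac standard.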

[27] = system: Aspergillus niger; test: Antimicrobial activity against Aspergillus niger at 25 ug/ml by paper disc method; conditions: read-out: IZ; summary of the method: as §2
[28] = system: Staphylococcus aureus; test: Antimicrobial activity against Staphylococcus aureus at 50 ug/ml by agar plate diffusion technique; conditions: read-out: IZ; summary of the method: as §1
[29] = system: Escherichia coli; test: Antimicrobial activity against Escherichia coli at 50 ug/ml by agar plate diffusion technique; conditions: read-out: IZ; summary of the method: as §1

SMILES | zone of inhibition at 100 µg/mL [1] [mm] | zone of inhibition at 25 µg/mL [2] [mm] | zone of inhibition at 50 µg/mL [3] [mm] | zone of inhibition at 100 µg/mL [4] [mm] | zone of inhibition at 100 µg/mL [5] [mm] | zone of inhibition at 100 µg/mL [6] [mm] | IC50 [7] [µg/mL] | IC50 [8] [µg/mL] | zone of inhibition at 100 µg/mL [9] [mm] | Time [10] [min] | IC50 [11] [µg/mL] | Time [12] [min] | zone of inhibition at 25 µg/mL [13] [mm] | Time [14] [min] | zone of inhibition at 25 µg/mL [15] [mm] | zone of inhibition at 100 µg/mL [16] [mm] | zone of inhibition at 50 µg/mL [17] [mm] | zone of inhibition at 50 µg/mL [18] [mm] | zone of inhibition at 25 µg/mL [19] [mm] | zone of inhibition at 50 µg/mL [20] [mm] | other results
CCOC(=O)c1cnn(-c2nc(-c3ccco3)c(C#N)c(=O)n2C)c1N | 19.9 | 10.9 | 14.1 | 18 | 18 | 20.4 | 116 (≈ 327 µM) | 108 (≈ 305 µM) | 18.3 | 45.98 | 104 (≈ 294 µM) | 47.26 | 9.19 | 42.22 | 12.9 | 17.7 | 13.1 | 12.1 | 10.9 | 12.3 | Time [21]: 54.82 min; IC50 [22]: 91 µg/mL (≈ 257 µM); Time [23]: 58.76 min; Time [24]: 55.23 min; zone of inhibition at 25 µg/mL [25]: 13 mm; inhibition [26]: 42.2%; zone of inhibition at 25 µg/mL [27]: 10.1 mm; zone of inhibition at 50 µg/mL [28]: 14.1 mm; zone of inhibition at 50 µg/mL [29]: 14.2 mm
CCOC(=O)c1cnn(-c2nc(-c3ccc(Cl)cc3)c(C#N)c(=O)n2C)c1N | 25.7 | 13.1 | 16.7 | 21.8 | 25 | 23.8 | 88 (≈ 221 µM) | 87 (≈ 218 µM) | 25.4 | 34.76 | 94 (≈ 236 µM) | 49.28 | 11.8 | 41.03 | 14.2 | 22 | 15.6 | 17.1 | 12.2 | 16 | Time [21]: 56.33 min; IC50 [22]: 64 µg/mL (≈ 160 µM); Time [23]: 64.72 min; Time [24]: 58.23 min; zone of inhibition at 25 µg/mL [25]: 14.7 mm; inhibition [26]: 64.6%; zone of inhibition at 25 µg/mL [27]: 11.6 mm; zone of inhibition at 50 µg/mL [28]: 17.1 mm; zone of inhibition at 50 µg/mL [29]: 19.5 mm
CSc1nc(-c2ccccc2Cl)c(C#N)c(=O)n1C | 12 | 9.4 | 19.3 | 20.8 | 12.4 | 17.5 | 72 (≈ 247 µM) | 81 (≈ 278 µM) | 28.8 | 40.61 | 67 (≈ 230 µM) | 55.29 | 8.52 | 40.27 | 14.2 | 16.8 | 10.6 | 10.4 | 9.18 | 13.8 | Time [21]: 50.24 min; IC50 [22]: 76 µg/mL (≈ 260 µM); Time [23]: 72.39 min; Time [24]: 55.8 min; zone of inhibition at 25 µg/mL [25]: 9.64 mm; inhibition [26]: 72.2%; zone of inhibition at 25 µg/mL [27]: 10.6 mm; zone of inhibition at 50 µg/mL [28]: 12.3 mm; zone of inhibition at 50 µg/mL [29]: 10.2 mm
CCOC(=O)c1cnn(-c2nc(-c3cccs3)c(C#N)c(=O)n2C)c1N | 18.8 | 11.8 | 15.1 | 21.5 | 16.1 | 22.1 | 97 (≈ 262 µM) | 98 (≈ 265 µM) | 18.7 | 43.59 | 109 (≈ 294 µM) | 42.48 | 9.67 | 40.12 | 12.9 | 16.5 | 15.8 | 12.7 | 9.1 | 13.8 | Time [21]: 47.44 min; IC50 [22]: 79 µg/mL (≈ 213 µM); Time [23]: 47.38 min; Time [24]: 49.67 min; zone of inhibition at 25 µg/mL [25]: 12.5 mm; inhibition [26]: 44.6%; zone of inhibition at 25 µg/mL [27]: 12.1 mm; zone of inhibition at 50 µg/mL [28]: 12.2 mm; zone of inhibition at 50 µg/mL [29]: 13.1 mm
CCOC(=O)c1cnn(-c2nc(-c3cccc(O)c3O)c(C#N)c(=O)n2C)c1N | 20.3 | 12.7 | 15.1 | 17.7 | 22.9 | 17.2 | 49 (≈ 124 µM) | 58 (≈ 146 µM) | 21.8 | 53.34 | 53 (≈ 134 µM) | 60.22 | 10.3 | 65.54 | 14.4 | 20.3 | 11.7 | 12.8 | 10.4 | 13.3 | Time [21]: 60.74 min; IC50 [22]: 41 µg/mL (≈ 103 µM); Time [23]: 70.56 min; Time [24]: 75.78 min; zone of inhibition at 25 µg/mL [25]: 13.1 mm; inhibition [26]: 57.6%; zone of inhibition at 25 µg/mL [27]: 9.48 mm; zone of inhibition at 50 µg/mL [28]: 16.1 mm; zone of inhibition at 50 µg/mL [29]: 16 mm
CCOC(=O)c1cnn(-c2nc(-c3ccc(OC)cc3)c(C#N)c(=O)n2C)c1N | 16.1 | 10.1 | 14 | 19.8 | 17.4 | 20.7 | 68 (≈ 172 µM) | 79 (≈ 200 µM) | 18.1 | 45.02 | 74 (≈ 188 µM) | 52.09 | 8.21 | 49.46 | 10.2 | 18.6 | 13 | 10.2 | 9.62 | 12.6 | Time [21]: 57.93 min; IC50 [22]: 59 µg/mL (≈ 150 µM); Time [23]: 67.41 min; Time [24]: 63.37 min; zone of inhibition at 25 µg/mL [25]: 10.5 mm; inhibition [26]: 13.6%; zone of inhibition at 25 µg/mL [27]: 11.6 mm; zone of inhibition at 50 µg/mL [28]: 15.1 mm; zone of inhibition at 50 µg/mL [29]: 14.7 mm
